In experiment [1] the test system is HepG2. The experiment in a line: Antitumor activity against human HepG2 cells xenografted in BALB/c mouse assessed as induction of autophagy by measuring increase in LC3-II level in tumor tissue at 10 to 20 mg/kg/day, ip administered for 15 days by western blot analysis. In kind it is functional, organism-based. The conditions noted are these: dose 10-20 mg/kg/day, time 15.0 day. In short, it runs like this:
(§1)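 HepG2 cells (5×10^6) injected subcutaneously into flanks of 4-week-old male Balb/c nude mice. At about 100 mm³, 15 mice were randomized to vehicle, 10 or 20 mg/kg i.p. once daily for 15 days. Tumors were then excised for immunostaining of paraffin sections (5 μm) or for western blot.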

For experiment [2], the system named is HepG2. Nature of the experiment: Induction of endoplasmic reticulum stress in human HepG2 cells assessed as increase in PDI protein expression at 2 uM incubated for 6 hrs by confocal microsocopic analysis. In kind it is functional, cell-based. In short, it runs like this: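 HepG2, or HepG2 plus shNur77 HepG2, treated with 2.0 µM for 6 h, fixed in 4% paraformaldehyde 20 min, permeabilised 0.1% Triton X-100, blocked in 5% BSA, stained with PDI antibody and imaged by confocal fluorescence microscopy.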

Experiment [3] has as its system HepG2. The experiment in a line: Induction of morphological changes in human HepG2 cells assessed as vesicles accumulation at 1 to 2 uM incubated for 6 to 12 hrs by phase contrast microscopic analysis. The conditions noted are these: dose 1-2 µM, time 6-12 hrs. In kind it is functional, cell-based. The essentials:
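HepG2 cells given graded concentrations; morphology monitored at set time points by phase-contrast optical microscopy.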

Experiment [4] concerns HepG2. The experiment in a line: Disruption of mitochondrial membrane potential in human HepG2 cells transfected with shNur77 assessed as green fluorescence intensity at 2 uM incubated for 12 hrs by JC-1 staining based flow cytometry (reference value: 44890 units). In kind it is functional.
The target in experiment [5] is T1, Nuclear receptor subfamily 4immunitygroup A member 1 (Homo sapiens, UniProt P22736). Nature of the experiment: Modulation of Nur77 in human HepG2 cells assessed as induction of endoplasmic reticulum translocation at 2 uM incubated for 6 hrs by ER-tracker based confocal microscopy. In kind it is subcellular. The note with it: filed as modulator. In short, it runs like this: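 HepG2 exposed to 2.0 µM for 6 h, then co-stained with Nur77 antibody and ER tracker; confocal imaging.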
T1 sequence (P22736 whole entry): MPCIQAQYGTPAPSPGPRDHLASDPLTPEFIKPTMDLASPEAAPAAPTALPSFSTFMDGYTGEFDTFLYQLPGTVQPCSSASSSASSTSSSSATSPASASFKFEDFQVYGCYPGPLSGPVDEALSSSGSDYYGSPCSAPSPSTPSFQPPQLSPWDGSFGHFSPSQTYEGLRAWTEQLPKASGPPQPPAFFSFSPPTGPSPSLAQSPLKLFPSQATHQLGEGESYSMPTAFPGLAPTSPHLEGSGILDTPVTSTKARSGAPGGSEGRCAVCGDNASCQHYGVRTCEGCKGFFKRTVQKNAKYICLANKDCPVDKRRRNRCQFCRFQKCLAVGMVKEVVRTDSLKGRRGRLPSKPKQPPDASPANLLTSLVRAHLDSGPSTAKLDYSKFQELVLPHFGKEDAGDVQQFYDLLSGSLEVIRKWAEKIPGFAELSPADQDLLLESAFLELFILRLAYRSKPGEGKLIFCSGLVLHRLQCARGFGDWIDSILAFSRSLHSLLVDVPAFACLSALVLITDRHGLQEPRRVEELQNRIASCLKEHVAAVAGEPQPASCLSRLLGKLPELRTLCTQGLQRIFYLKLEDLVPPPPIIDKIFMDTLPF

Experiment [6] deals with HepG2. The experiment in a line: Antitumor activity against human HepG2 cells xenografted in BALB/c mouse assessed as sparser and vacuolated cells in tumor tissue at 10 to 20 mg/kg/day, ip for 15 days by hematoxylin and eosin staining based microscopic analysis. In kind it is functional, organism-based. The note with it: dose 10-20 mg/kg/day, time 15.0 day. In short, it runs like this: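 H&E staining of 4% paraformaldehyde-fixed, paraffin-embedded 5 μm tumor slices from the HepG2 flank xenograft (male Balb/c nude mice, 10 or 20 mg/kg i.p. daily for 15 days, versus vehicle). Examined by light microscopy at 200, 400 and 1000×.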
(In general: Xenograft models place foreign cells or tissue in a host animal.)

The test system of experiment [7] is HepG2. The experiment in a line: Antitumor activity against human HepG2 cells xenografted in BALB/c mouse assessed as induction of autophagy by measuring increase in LC3-II level in tumor tissue at 10 to 20 mg/kg/day, ip administered for 15 days by immunohistochemical analysis. The conditions noted are these: dose 10-20 mg/kg/day, time 15.0 day. In kind it is functional, organism-based. The essentials:
as §1

Experiment [8] concerns HepG2. Nature of the experiment: Antitumor activity against human HepG2 cells xenografted in BALB/c mouse assessed as tumor growth inhibition at 10 mg/kg/day, ip administered for 15 days. The experiment is classed as functional. The conditions noted are these: 360 h, time 15 day. In short, it runs like this:
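Subcutaneous flank xenograft of 5×10^6 HepG2 cells in 4-week-old male Balb/c nude mice. At about 100 mm³, 15 mice were randomized into three groups: vehicle, 10 or 20 mg/kg i.p. daily for 15 days. Tumor size was measured every day, and tumors were excised and weighed at the end.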

Experiment [9] deals with HepG2. Nature of the experiment: Induction of autophagy in human HepG2 cells assessed as increase in Beclin 1 expression measured after 12 hrs by Western blot analysis. The note with it: dose 0.5-2 µM. The experiment is classed as functional, cell-based. The essentials:
(§2)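 HepG2, QGY-7703 and SMMC-7721 treated with graded concentrations for 12 h. Lysed in RIPA with inhibitors; 40-80 µg protein separated by SDS-PAGE, blotted to nitrocellulose, blocked 1 h in 5% milk, primary antibodies overnight (LC3, Beclin1, Bip, CHOP, TRB3), HRP secondaries, chemiluminescence.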

In a further experiment the test system is SMMC-7721. The experiment in a line: Induction of endoplasmic reticulum stress in human SMMC-7721 cells assessed as increase in CHOP protein expression incubated for 12 hrs by Western blot analysis. The experiment is classed as functional, cell-based. The conditions noted are these: dose 0.5-2 µM. In short, it runs like this: as §2
(In general: A western blot detects proteins with antibodies after separation by electrophoresis.)

In experiment [10] the test system is HepG2. The experiment in a line: Induction of apoptosis in human HepG2 cells transfected with shRNA assessed as necrotic cells at 2 uM incubated for 12 hrs by Annexin V-FITC/PI staining based flow cytometry (reference value: 0.15%). In kind it is functional.
Experiment [11] concerns HepG2. Nature of the experiment: Induction of apoptosis in human HepG2 cells transfected with shNur77 assessed as increase in cleaved PARP level at 2 uM incubated for 12 hrs by Western blot analysis. The experiment is classed as functional, cell-based. The essentials: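 HepG2 carrying scrambled or Nur77 shRNA exposed to 2.0 µM for 12 h. RIPA lysates with protease/phosphatase inhibitors, 40-80 µg protein by BCA resolved on SDS-PAGE, moved to nitrocellulose, milk-blocked, probed overnight for PARP cleavage and Nur77 with HRP secondaries, chemiluminescent detection.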

The test system of the next experiment is QGY-7703. Nature of the experiment: Induction of endoplasmic reticulum stress in human QGY-7703 cells assessed as increase in bip protein expression incubated for 12 hrs by Western blot analysis. The experiment is classed as functional, cell-based. The note with it: dose 0.5-2 µM. The essentials: as §2
For experiment [12], the system named is HepG2. Nature of the experiment: Upregulation of RARgamma expression in human HepG2 cells at 2 uM incubated for 2 to 12 hrs by Western blot analysis. In kind it is functional, cell-based. The note with it: time 2-12 hrs. In short, it runs like this: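 HepG2 cells given 2.0 µM for the indicated times. RXRα, RARγ and Nur77 detected by western blot: RIPA lysis with protease and phosphatase inhibitors, 40-80 µg protein by SDS-PAGE, nitrocellulose, 5% milk block, primary antibody overnight, HRP secondary, chemiluminescence read-out.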

In experiment [13] the test system is HepG2. The experiment in a line: Induction of endoplasmic reticulum stress in Nur77 […] human HepG2 cells assessed as TRB3 protein expression at 2 uM incubated for 12 hrs by Western blot analysis. The experiment is classed as functional, cell-based. In short, it runs like this: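 HepG2 and shNur77 HepG2 exposed to DMSO or 2.0 µM for 6 and 12 h; lysates immunoblotted for TRB3, Bip, CHOP and Nur77 (SDS-PAGE, nitrocellulose, overnight primary antibodies, HRP secondary, chemiluminescence).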

Another experiment deals with Mus musculus. Nature of the experiment: Induction of Nur77 expression in tumor tissue of BALB/c mouse xenografted with human HepG2 cells at 10 to 20 mg/kg/day, ip administered for 15 days by western blot analysis. The conditions noted are these: dose 10-20 mg/kg/day, time 15.0 day.
Experiment [14] concerns HepG2. The experiment in a line: Induction of apoptosis in human HepG2 cells transfected with shRNA assessed as late apoptotic cells at 2 uM incubated for 12 hrs by Annexin V-FITC/PI staining based flow cytometry (reference value: 2.18%). In kind it is functional. Background: A flow cytometer gives signals particle by particle.
For experiment [15], the system named is HepG2. Nature of the experiment: Induction of apoptosis in human HepG2 cells assessed as cleaved caspase-9 expression at 2 uM pretreated with autophagy inhibitor, 3-methyladenine for 2 hrs followed by incubation with compound for 12 hrs by Western blot analysis. In kind it is functional, cell-based. The essentials: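 HepG2 cells grown to confluence were pretreated 2 h with 2 mM 3-MA (autophagy inhibitor) or 2 mM 4-PBA (ER stress inhibitor), then exposed to compound for 12 h. Proteins (40–80 µg, RIPA lysate) were resolved by SDS-PAGE and blotted for PARP, cleaved caspase-3/-9, Bcl-2 and Bax, with chemiluminescent detection.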

Experiment [16] addresses T1, Nuclear receptor subfamily 4immunitygroup A member 1. Nature of the experiment: Binding affinity to Nur77 ligand binding domain (unknown origin) assessed as dissociation constant by surface plasmon resonance analysis. The essentials: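 SPR with Nur77-LBD, analyte injected at a series of concentrations; KD (equilibrium dissociation constant) and association/dissociation kinetics derived from the sensorgrams.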

Active and inactive are the calls of the source. No cut-off for these calls is given here.

One may read the inhibition in vivo as the change of the read-out against control, counted positive when it falls. For orientation: Kd means a measure of binding affinity in units of concentration. As to `COc1cccc2c(Nc3ccc4[nH]c(C(=O)N/N=C/c5ccc(SC)cc5)cc4c3)cc(C)nc12`, the outcome (in the experiment with HepG2 [1]; in the experiment with HepG2 [2]; in the experiment on HepG2 [3]; in [5]; in the experiment on HepG2 [6]; with HepG2 [7]) was Active. In addition, the outcome with Mus musculus was Active. The Activity is 52452 U with HepG2 [4]; “Dose-dependent effect” in the experiment with HepG2 [9]; “Dose-dependent effect” with SMMC-7721; 0.16% with HepG2 [10]; “Dose-dependent effect” in the experiment with QGY-7703; 23% with HepG2 [14]. The Activity entry in experiment [16] (filed as modulator) was “Dose-dependent effect”. Besides, in the experiment on HepG2 [8], the inhibition in vivo at 10 mg/kg/day was found to be 36.7%. In addition, the outcome in the experiment with HepG2 [11], in the experiment on HepG2 [12], in the experiment on HepG2 [13] and with HepG2 [15] was inactive. Besides, in experiment [16], the Kd turned out to be 3.58 µM.

The record behind these values is ChEMBL document CHEMBL4765399, “Design, synthesis, and biological evaluation of 5-((8-methoxy-2-methylquinolin-4-yl)amino)-1H-indole-2-carbohydrazide derivatives as novel Nur77 modulators” (Eur J Med Chem, 2020).
